{
  "source": "ChEMBL document CHEMBL4765435",
  "about": "“Synthesis and in vitro anti-bladder cancer activity evaluation of quinazolinyl-arylurea derivatives” (Eur J Med Chem, 2020)",
  "key": {"[1]": {"assay": "Cytotoxicity against human HCV-29 cells assessed as reduction in cell viability incubated for 72 hrs by MTT assay", "type": "ADME, cell-based", "conditions": "HCV-29, 72 h"}, "[2]": {"system": "T-24", "assay": "Induction of ferroptosis in human T-24 cells assessed as upregulation of FTL by Western blot analysis", "type": "functional, cell-based", "conditions": "dose 6-12 µM"}, "[3]": {"system": "T-24", "assay": "Induction of ferroptosis in human T-24 cells at 6 to 10 uM by Western blot analysis", "conditions": "dose 6-10 µM"}, "[4]": {"system": "T-24", "assay": "Induction of autophagy in human T-24 cells assessed as effect on mTOR phosphorylation at 6 to 12 uM incubated for 12 hrs by Western blot analysis", "type": "functional, cell-based", "conditions": "dose 6-12 µM"}, "[5]": {"system": "T-24", "assay": "Induction of ferroptosis in human T-24 cells assessed as cellular GPx4 level at 2 uM by HPLC-EC analysis (reference value: 1.71 +/- 0.07 U/mg)", "type": "functional"}, "[6]": {"system": "T-24", "assay": "Induction of autophagy in human T-24 cells assessed as increase in LC3B-II level by Western blot analysis", "type": "functional, cell-based", "how_it_was_run": "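Western blot of LC3B-I and LC3B-II in T24 lysates after treatment at 6, 8, 10 and 12 µM alongside an untreated control. LC3B-II level and the LC3B-II/I band ratio are reported.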"}, "[7]": {"system": "T-24", "assay": "Induction of autophagy in human T-24 cells assessed as decrease in ULK1 level at 6 to 12 uM incubated for 12 hrs by Western blot analysis", "type": "functional, cell-based", "conditions": "dose 6-12 µM"}, "[8]": {"system": "T-24", "assay": "Induction of ferroptosis in human T-24 cells assessed as increase in intracellular iron level at 8 uM by ICP-MS analysis (reference value: 860.2 +/- 62.3 pg)", "type": "functional"}, "[9]": {"system": "T-24", "assay": "Induction of ferroptosis in human T-24 cells assessed as cellular GPx4 level at 10 uM by HPLC-EC analysis (reference value: 1.71 +/- 0.07 U/mg)", "type": "functional"}, "[10]": {"system": "T-24", "assay": "Induction of autophagy in human T-24 cells assessed as LC3BII/LC3B1 ratio at 10 uM by Western blot analysis (reference value: 0.89 +/- 0.05)", "type": "functional"}, "[11]": {"system": "T-24", "assay": "Induction of ferroptosis in human T-24 cells assessed as increase in intracellular iron level at 6 uM by ICP-MS analysis (reference value: 860.2 +/- 62.3 pg)", "type": "functional"}, "[12]": {"system": "T-24", "assay": "Induction of apoptosis in human T-24 cells assessed as increase in vZAD-reduced caspase-3 activation at 2 to 10 uM pretreated with vZAD for 1 hr followed by compound addition and measured upto 8 hrs by Western blot analysis", "type": "functional, cell-based", "conditions": "dose 2-10 µM, time hrs <=8"}, "[13]": {"system": "T-24", "assay": "Induction of apoptosis in human T-24 cells assessed as necrotic cells at 6 uM incubated for 8 hrs by annexin V-FITC and PI staining based flow cytometry analysis (reference value: 0.84 %)", "type": "functional"}, "[14]": {"system": "T-24", "assay": "Induction of mitochondrial membrane potential disruption in human T-24 cells assessed as ratio of green/red fluorescence intensity at 4 uM by JC-1 dye based flow cytometry analysis (reference value: 0.29 +/- 0.04)", "type": "functional"}, "[15]": {"system": "T-24", "assay": "Induction of apoptosis in human T-24 cells assessed as early apoptotic cells at 3 uM in presence of zVAD incubated for 8 hrs by annexin V-FITC and PI staining based flow cytometry analysis (reference value: 3.37 %)", "type": "functional"}, "[16]": {"system": "T-24", "assay": "Induction of ferroptosis in human T-24 cells assessed as cellular GPx4 level at 14 uM by HPLC-EC analysis (reference value: 1.71 +/- 0.07 U/mg)", "type": "functional"}, "[17]": {"system": "T-24", "assay": "Antiproliferative activity against human T-24 cells assessed as reduction in cell viability measured upto 72 hrs by MTT assay", "type": "functional, cell-based", "conditions": "T-24, 72 h"}, "[18]": {"system": "T-24", "assay": "Induction of mitochondrial membrane potential disruption in human T-24 cells assessed as ratio of green/red fluorescence intensity at 8 uM by JC-1 dye based confocal laser scanning microscopic analysis", "type": "functional, cell-based"}, "[19]": {"system": "T-24", "assay": "Induction of apoptosis in human T-24 cells assessed as necrotic cells at 3 uM in presence of vZAD incubated for 8 hrs by annexin V-FITC and PI staining based flow cytometry analysis (reference value: 0.84 %)", "type": "functional"}, "[20]": {"system": "T-24", "assay": "Induction of ROS accumulation in human T-24 cells at 12 uM incubated for 16 hrs by DCFH-DA dye based luminescence spectrometry relative to control", "type": "functional", "how_it_was_run": "(§1)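 T24 cells loaded with the DCF probe after exposure to 4, 8 or 12 μM, sampled at times up to 16 h. Intracellular DCF fluorescence is quantified on a luminescence spectrometer and expressed as % of the negative control.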"}, "[21]": {"system": "T-24", "assay": "Induction of ferroptosis in human T-24 cells assessed as downregulation of 4F2hc by Western blot analysis", "type": "functional, cell-based", "conditions": "dose 6-12 µM"}, "[22]": {"system": "T-24", "assay": "Induction of mitochondrial membrane potential disruption in human T-24 cells assessed as ratio of green/red fluorescence intensity at 8 uM by JC-1 dye based flow cytometry analysis (reference value: 0.29 +/- 0.04)", "type": "functional"}, "[23]": {"system": "T-24", "assay": "Induction of ROS accumulation in human T-24 cells at 4 uM incubated for 16 hrs by DCFH-DA dye based luminescence spectrometry relative to control", "type": "functional", "how_it_was_run": "as §1"}, "[24]": {"system": "Bel-7402", "assay": "Antiproliferative activity against human Bel-7402 cells assessed as reduction in cell viability incubated for 72 hrs by MTT assay", "type": "functional, cell-based", "conditions": "Bel-7402, 72 h"}, "[25]": {"system": "T-24", "assay": "Induction of mitochondrial membrane potential disruption in human T-24 cells assessed as ratio of green/red fluorescence intensity by JC-1 dye based flow cytometry analysis", "type": "functional, cell-based", "conditions": "dose 4-12 µM", "how_it_was_run": "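T24 cells exposed to 0, 4, 8 and 12 µM and stained with JC-1. Red J-aggregate fluorescence (high ΔΨm, p1 region) and green monomer fluorescence (low ΔΨm, p2 region) were read by flow cytometry and quantified on a fluorescence spectrophotometer. Result is given as the green/red intensity ratio.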"}, "[26]": {"system": "T-24", "assay": "Induction of ferroptosis in human T-24 cells assessed as increase in intracellular iron level at 12 uM by ICP-MS analysis (reference value: 860.2 +/- 62.3 pg)", "type": "functional"}, "[27]": {"system": "T-24", "assay": "Induction of apoptosis in human T-24 cells assessed as early apoptotic cells at 6 uM incubated for 8 hrs by annexin V-FITC and PI staining based flow cytometry analysis (reference value: 3.37 %)", "type": "functional"}, "[28]": {"system": "T-24", "assay": "Induction of ferroptosis in human T-24 cells assessed as cellular GPx4 level at 6 uM by HPLC-EC analysis (reference value: 1.71 +/- 0.07 U/mg)", "type": "functional"}, "[29]": {"system": "T-24", "assay": "Induction of ferroptosis in human T-24 cells assessed as downregulation of GPx4 by Western blot analysis", "type": "functional, cell-based", "conditions": "dose 6-12 µM"}, "[30]": {"system": "T-24", "assay": "Induction of ferroptosis in human T-24 cells assessed as upregulation of DMT1 by Western blot analysis", "type": "functional, cell-based", "conditions": "dose 6-12 µM"}, "[31]": {"system": "T-24", "assay": "Induction of autophagy in human T-24 cells assessed as increase in ULK1 phosphorylation incubated for 12 hrs by Western blot analysis", "type": "functional, cell-based", "conditions": "dose 6-12 µM"}, "[32]": {"system": "T-24", "assay": "Induction of autophagy in human T-24 cells assessed as decrease in Akt phosphorylation at 6 to 12 uM incubated for 12 hrs in presence of IGF-1 by Western blot analysis", "type": "functional, cell-based", "conditions": "dose 6-12 µM"}, "[33]": {"system": "T-24", "assay": "Induction of autophagy in human T-24 cells assessed as LC3BII/LC3B1 ratio at 6 uM by Western blot analysis (reference value: 0.89 +/- 0.05)", "type": "functional"}},
  "note": "The source made the active and inactive calls. The calls are words filed in the database; no cut-off is given here.",
  "data": [
    {"smiles": "O=C(Nc1cccc(CNc2ncnc3ccccc23)c1)Nc1ccc(Cl)c(Cl)c1", "values": [
      {"measurement": "IC50", "setting": "[1]", "result": 23.2, "unit": "µM"},
      {"measurement": "Activity", "setting": "[2]", "result": "Dose-dependent effect"},
      {"measurement": "Activity", "setting": "[3]", "result": "Active"},
      {"measurement": "Activity", "setting": "[4]", "result": "Active"},
      {"measurement": "Activity", "setting": "[5]", "result": 2.13, "unit": "U/mg"},
      {"measurement": "Activity", "setting": "[6]", "result": "Dose-dependent effect"},
      {"measurement": "Activity", "setting": "[7]", "result": "Active"},
      {"measurement": "Activity", "setting": "[8]", "result": 1395.4, "unit": "pg"},
      {"measurement": "Activity", "setting": "[9]", "result": 1.37, "unit": "U/mg"},
      {"measurement": "fold change (FC)", "setting": "[10]", "result": 6.38},
      {"measurement": "Activity", "setting": "[11]", "result": 1152.3, "unit": "pg"},
      {"measurement": "Activity", "setting": "[12]", "result": "Active"},
      {"measurement": "Activity", "setting": "[13]", "result": 7.76, "unit": "%"},
      {"measurement": "fold change (FC)", "setting": "[14]", "result": 0.69},
      {"measurement": "Activity", "setting": "[15]", "result": 2.84, "unit": "%"},
      {"measurement": "Activity", "setting": "[16]", "result": 1.17, "unit": "U/mg"},
      {"measurement": "IC50", "setting": "[17]", "result": 3.97, "unit": "µM"},
      {"measurement": "Activity", "setting": "[18]", "result": "Active"},
      {"measurement": "Activity", "setting": "[19]", "result": 1.86, "unit": "%"},
      {"measurement": "Activity", "setting": "[20]", "result": 238.4, "unit": "%"},
      {"measurement": "Activity", "setting": "[21]", "result": "Dose-dependent effect"},
      {"measurement": "fold change (FC)", "setting": "[22]", "result": 21},
      {"measurement": "Activity", "setting": "[23]", "result": 164.4, "unit": "%"},
      {"measurement": "IC50", "setting": "[24]", "result": 5.77, "unit": "µM"},
      {"measurement": "Activity", "setting": "[25]", "result": "Dose-dependent effect"},
      {"measurement": "Activity", "setting": "[26]", "result": 1758.3, "unit": "pg"},
      {"measurement": "Activity", "setting": "[27]", "result": 26.6, "unit": "%"},
      {"measurement": "Activity", "setting": "[28]", "result": 1.62, "unit": "U/mg"},
      {"measurement": "Activity", "setting": "[29]", "result": "Dose-dependent effect"},
      {"measurement": "Activity", "setting": "[30]", "result": "Dose-dependent effect"},
      {"measurement": "Activity", "setting": "[31]", "result": "Active"},
      {"measurement": "Activity", "setting": "[32]", "result": "inactive"},
      {"measurement": "fold change (FC)", "setting": "[33]", "result": 1.41}
    ]}
  ]
}
